# Bioassay records (PubChem)
# NR2E3 ag-1: inhibitors of NR2E3-RetCOR corepressor binding, primary screen, NR2E3 agonist project, biochemical, TR-FRET, GST-NR2E3, biotin-RetCOR | 1536-well | hit rate 0.12% among 320,000 | inhibition of corepressor binding, % at 4.78 µM;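 active means percent inhibition above the cutoff of mean plus 3 SD of all tested compounds, set per screening campaign, cut at about 20% in these data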
#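 Material: NR2E3–RetCOR corepressor complex / Incubation: Compound–protein incubation for 5 h at 4 °C / Dosing: compound at 4.8 µM, single dose / Detection: time-resolved FRET / Benchmarks: high control biotin, low control 0.6% DMSO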
# PKA-R1A act: activators of PKA-R1A holoenzyme, primary screen, biochemical, fluorescence polarization, Cy5-IP20, bovine R1A, mouse PKAc. PKA-R1A dissociation; scaled: DMSO 0%, 113 µM cGMP 100%. activation, % at 11.4 µM. hit rate 0.083% among 340,000;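 active means percent activation above the mean of all tested compounds plus 3 SD, cut at about 19% in these data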;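 further: higher means more PKAc released from R1A so a rise in polarization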
# NR2E3 ag-2: NR2E3 agonists in two-hybrid cells, primary screen, cell-based, luminescence, CHO-S, Gal4-NCOR/VP16-NR2E3; Photoreceptor-specific nuclear receptor (Homo sapiens), Q9Y5X4; luciferase; inhibition of corepressor binding, % at 3.98 µM; hit rate 0.35% among 360,000; AID 602229, 2012;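 active means inhibition above the mean of all tested compounds plus 3 SD, cut at about 70% in these data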;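 further: higher means lower luciferase signal from less NR2E3 corepressor binding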
# PG9 Ab binder: binders of HIV-1 gp120 antibody PG9, primary screen, biochemical, TR-FRET. TR-FRET gp120-PG9 antibody binding. hit rate 0.43% among 360,000. inhibition, % at 6.7 µM; in the data active means inhibition above about 8.5%
# PKA-R2B act: activators of PKA-R2B holoenzyme, primary screen, biochemical, fluorescence polarization, Cy5-IP20, human; PKA-R2B holoenzyme dissociation; R2B truncated from residue 108, S112A mutant; 0% DMSO only, 100% 113 µM cGMP; cAMP-dependent protein kinase catalytic subunit beta (Homo sapiens) + cAMP-dependent …; hit rate 0.079% among 340,000; activation, % at 11.4 µM;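 active means activation above a cutoff set at the mean over all compounds plus 3 SD, cut at about 18% in these data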;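 further: higher means more holoenzyme dissociation and a rise in polarization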
# Rev-erbA mod: modulators of Rev-erb alpha DNA binding, primary screen, biochemical, FITC-DNA, fluorescence polarization, uHTS; activity, % at 10 µM; Rev-erbα–FITC-DNA binding, 90 min; AID 1259318, 2017; Nuclear receptor subfamily 1 group D member 1 (Homo sapiens), P20393; hit rate 0.79% among 370,000;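 active means activity above about 14%, limit read from the data; passing the limit was not always enough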
# Target sequence (P20393 whole entry, looked up): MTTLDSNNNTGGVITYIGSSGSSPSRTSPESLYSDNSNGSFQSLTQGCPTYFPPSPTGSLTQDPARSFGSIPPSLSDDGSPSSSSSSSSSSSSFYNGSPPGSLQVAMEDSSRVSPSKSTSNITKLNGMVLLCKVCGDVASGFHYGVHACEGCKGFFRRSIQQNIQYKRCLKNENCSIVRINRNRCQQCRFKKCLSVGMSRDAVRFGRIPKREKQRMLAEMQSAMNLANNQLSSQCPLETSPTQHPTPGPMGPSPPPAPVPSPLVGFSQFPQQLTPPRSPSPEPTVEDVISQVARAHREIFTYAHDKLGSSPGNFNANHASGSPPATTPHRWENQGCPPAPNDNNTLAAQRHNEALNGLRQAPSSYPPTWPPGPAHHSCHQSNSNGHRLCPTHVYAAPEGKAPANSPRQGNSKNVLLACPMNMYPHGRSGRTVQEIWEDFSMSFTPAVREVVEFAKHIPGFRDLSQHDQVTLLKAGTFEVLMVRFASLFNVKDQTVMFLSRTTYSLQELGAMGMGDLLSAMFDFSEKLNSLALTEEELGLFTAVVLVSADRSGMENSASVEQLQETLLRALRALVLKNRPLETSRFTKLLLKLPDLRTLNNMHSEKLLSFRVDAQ
# PG9 binder conf: binders of anti-gp120 antibody PG9, confirmation, biochemical, TR-FRET. AID 651571, 2012. shares compounds with PG9 Ab binder. inhibition, % at 6.7 µM. hit rate 90% among 1,500. TR-FRET PG9 antibody binding; in the data active means inhibition above about 9%
# PGV04 Ab binding: binders of control antibody PGV04, counter-screen for PG9 antibody binder project, biochemical, TR-FRET, distinct HIV envelope site; hit rate 95% among 1,500; shares compounds with PG9 Ab binder; AID 651604, 2012; TR-FRET PGV04 antibody-gp120 binding; inhibition, % at 6.7 µM; in the data active means inhibition above about 9.5%
# PG9 binder DR: small-molecule binders of antibody PG9, dose response, biochemical, TR-FRET, HIV-1 gp120 antibody; AID 651848, 2012; 95 tested, under 10 active; shares compounds with PG9 Ab binder; IC50, µM; TR-FRET PG9 antibody-gp120 binding inhibition; in the data active means IC50 below about 10 µM
# PGV04 binding DR: binders of control antibody PGV04, dose response, counter-screen for PG9 antibody binder project, biochemical, TR-FRET, distinct HIV envelope site; shares compounds with PG9 Ab binder; TR-FRET binding to control antibody PGV04; IC50, µM; hit rate 20% among 95; AID 651937, 2012
# PG126 binding DR: binders of control antibody PG126, dose response, counter-screen for PG9 antibody binder project, biochemical, TR-FRET, distinct HIV envelope site | shares compounds with PG9 Ab binder | TR-FRET binding to antibody PG126, counterscreen | IC50, µM | hit rate 20% among 95
# A number is an active result; . = inactive; / = no result shown. The list is not random: actives were taken first. Their share in the collection is about 1.6%. Unless noted, no stated cut-off is given here; in the data, active means IC50 below about 9 µM; inactive means the rest.
SMILES,NR2E3 ag-1,PKA-R1A act,NR2E3 ag-2,PG9 Ab binder,PKA-R2B act,Rev-erbA mod,PG9 binder conf,PGV04 Ab binding,others
O=C(Oc1c(Br)cc(Br)c2cccnc12)N1CCCCC1,.,.,.,9.1,.,.,14.1,17.7,
Cc1cc(NC(=O)c2cc(-c3ccccn3)nc3c(Cl)cccc23)no1,.,.,.,33,.,.,42,62,
CCCCCCCCNS(=O)(=O)/C=C/c1ccc(OC)cc1CNC(=O)OC(C)(C)C,/,/,/,/,/,.,/,/,
CCc1nc(N)c(C#N)c(-c2cccc3ccccc23)c1C,.,.,.,15,.,.,21,29,
COC(=O)CN1C(=S)N(c2ccc(Cl)cc2)C(=O)C1CC(=O)Nc1ccccc1 (configuration not stated),.,.,.,.,.,.,/,/,
N#Cc1c(-c2ccncc2)cc(-c2ccc(F)cc2)nc1N,.,.,.,33,.,.,8.9,26,
COc1ccc(C(=O)CSc2nnc(-c3cc(C)on3)o2)cc1,.,.,.,19,.,.,23,49,
CN(CC(=O)Nc1ccc(F)cc1)C(=O)CCc1nc2sc3c(c2c(=O)[nH]1)CCCC3,.,.,.,14.7,.,.,13.4,31.4,
COc1ccccc1Cn1c(=S)[nH]c2ccc(F)cc2c1=O,.,.,.,32,.,.,18,17,PG9 binder DR=.;PGV04 binding DR=.;PG126 binding DR=.
COc1ccc(Cl)cc1C(=O)NNC(=O)c1n[nH]c2ccccc12,.,.,.,10.1,.,.,23.6,31.5,
CCOc1ccc(N(CC(=O)NCc2ccc(F)cc2)C(=O)c2snc(C(N)=O)c2N)cc1,.,.,.,9.4,.,.,18,25,
COC(=O)C1CN(Cc2ccc(OC)cc2)CCS(=O)(=O)N1Cc1cn(CCOC(C)=O)nn1 (configuration not stated),/,/,/,/,/,.,/,/,
C=CCN1C(=O)[C@@H](CC(=O)NCCCN2CCCC2=O)[C@]2(C(=O)OC)CCCCC=C12,/,/,/,/,/,.,/,/,
COc1cc2nc(NC(=O)c3ccccc3)[nH]c(=O)c2cc1OC,.,.,.,.,.,.,/,/,
Cc1ccc(-c2nc3cccnc3s2)cc1NC(=O)C1c2ccccc2Oc2ccccc21,/,.,.,19,.,.,30,63,
CCc1c(-c2ccccc2Br)ncn1CCc1ccccc1OC,/,/,/,.,/,.,/,/,
C=CCN=C1NC(c2ccccc2C(F)(F)F)C(C(=O)OC)=C(C)N1Cc1ccc(C(F)(F)F)cc1 (configuration not stated),/,/,/,.,/,.,/,/,
COc1ccc(OC)c2c1sc(=NC(=O)c1cccc(N3C(=O)CCC3=O)c1)n2C,.,.,.,51.6,.,.,65.2,82.2,
O=C(Nc1ccccc1)c1ccc(-c2ccc(F)cc2)s1,.,.,.,18.6,.,.,20.4,28.3,
CS(=O)(=O)N[C@@H]1C[C@@H]2O[C@@H](CO)CC[C@@H]2O[C@@H]1CCc1ccc(-c2ccccc2F)cc1,/,/,/,/,/,.,/,/,
Nn1c(=S)[nH]c2sc3c(c2c1=O)CCCC3,.,.,.,9.7,.,.,10,9.4,PG9 binder DR=.;PGV04 binding DR=.;PG126 binding DR=.
CCOC(=O)C1CCCN(C(=O)c2ccc3oc(Cc4ccccc4)nc3c2)C1 (configuration not stated),.,.,.,12,.,.,.,.,
CN(Cc1c(O)ccc2c1oc(=O)c1ccccc12)C1CCCCC1,.,.,.,9.9,.,.,12,17,
COc1cccc(C2C(C(=O)c3cc4cccc(OC)c4o3)=C(O)C(=O)N2c2cc(C)on2)c1OC (configuration not stated),.,.,.,14,.,.,22,36,
CC(C)c1ccc(N(CC(=O)NCc2ccc(F)cc2)C(=O)c2snc(C(N)=O)c2N)cc1,.,.,.,11,.,.,18,23,
SMILES,NR2E3 ag-1,PKA-R1A act,NR2E3 ag-2,PG9 Ab binder,PKA-R2B act,Rev-erbA mod,PG9 binder conf,PGV04 Ab binding,others
Cc1cc2cc(CN3C(=O)c4ccccc4C3=O)ccc2n1C,.,.,.,31,.,.,39,63,
O=C(Oc1ccc(Cl)c2cccnc12)N1CCCCC1,.,.,.,.,.,.,/,/,
COc1ccc(CCNC(=O)c2nnn(-c3ccccc3OC)c2N)cc1OC,.,.,.,.,.,.,/,/,
Cc1cccc(N(Cc2cc3ccc(C)cc3[nH]c2=O)S(=O)(=O)c2ccccc2)c1,.,.,.,.,.,.,/,/,
COc1ccc(N/C=C\C(=O)c2ccc3c(c2)OCO3)cc1OC,.,.,.,.,.,.,/,/,
CCCCOc1ccc(C2C(C(=O)c3ccc(C)o3)=C(O)C(=O)N2Cc2ccco2)cc1 (configuration not stated),.,.,.,18.7,.,.,22.5,27.2,
Cc1cc(C)c2nc(-c3ccccn3)cc(C(=O)Nc3cc(C)on3)c2c1,.,.,.,17,.,.,19,27,
COc1ccc(C2NC(=O)c3sc4nc(C)c(C(C)=O)c(-c5ccc(Cl)cc5)c4c3N2)cc1 (configuration not stated),.,.,.,9.3,.,.,22,40,
Cc1cc(C)cc(-c2c(C(=O)c3ccc(Br)cc3)[nH]c(N)c2C(=O)NCc2ccc(Cl)cc2)c1,/,/,/,/,/,.,/,/,
